What all share (type): functional
The subject of one experiment is Cryptococcus neoformans. Description: Antifungal activity against Cryptococcus neoformans 32609 after 72 hrs by serial dilution method. As to conditions: Cryptococcus neoformans, 32609, 72 h. Summed up:
(§1)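 MIC by broth serial dilution per NCCLS/CLSI (M27-A3 yeasts, M38-A2 filamentous) in 96-well plates; ATCC strains plus clinical isolates; C. parapsilosis 22019 run as quality-control strain in every assay. Compounds dissolved in DMSO, serially diluted in growth medium; incubation 35 °C; MIC read at 24 h (Candida), 48 h (A. fumigatus), 72 h (C. neoformans).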

For another experiment, the system named is Nakaseomyces glabratus. Description: Antifungal activity against Candida glabrata 537 after 24 hrs by serial dilution method. Particulars: Nakaseomyces glabratus, 537, 24 h. Summed up: as §1
Experiment [1] deals with Candida albicans. Description: Antifungal activity against Candida albicans Y0109 after 24 hrs by serial dilution method. As to conditions: Y0109, 24 h. An outline of the steps:
as §1

The test system of another experiment is Candida parapsilosis. Description: Antifungal activity against Candida parapsilosis 22019 after 24 hrs by serial dilution method. As to conditions: Lodderomyces parapsilosis, 22019, 24 h. Summed up: as §1
Experiment [2] deals with Candida albicans. Description: Antifungal activity against Candida albicans SC5314 after 24 hrs by serial dilution method. Particulars: SC5314, 24 h. An outline of the steps:
as §1

Another experiment deals with Aspergillus fumigatus. The experiment in a line: Antifungal activity against Aspergillus fumigatus 7544 after 48 hrs by serial dilution method. Particulars: Aspergillus fumigatus, 7544, 48 h. Summed up: as §1

≈ marks a conversion by molar mass, not a printed value.

By MIC is commonly meant the lowest concentration that inhibits growth of the organism. Lower therefore signals greater potency. Regarding `C[C@@H](N1Cc2sc(Br)cc2C1=O)[C@](O)(Cn1cncn1)c1ccc(F)cc1F`, the MIC against Cryptococcus neoformans stood at 0.125 µg/mL (≈ 0.266 µM); in the experiment on Nakaseomyces glabratus, 0.125 µg/mL (≈ 0.266 µM); with Candida albicans [1], 0.0625 µg/mL (≈ 0.133 µM); in the experiment on Candida parapsilosis, 0.0625 µg/mL (≈ 0.133 µM); in the experiment with Candida albicans [2], 0.0312 µg/mL (≈ 0.0666 µM); against Aspergillus fumigatus, 32 µg/mL (≈ 68.2 µM).
Turning to `C[C@@H](N1Cc2cc(-c3cncc(C#N)c3)sc2C1=O)[C@](O)(Cn1cncn1)c1ccc(F)cc1F`, the MIC was found to be 0.0312 µg/mL (≈ 0.0635 µM) against Cryptococcus neoformans; 0.125 µg/mL (≈ 0.254 µM) in the experiment with Nakaseomyces glabratus; 0.0312 µg/mL (≈ 0.0635 µM) in the experiment with Candida albicans [1]; 0.0156 µg/mL (≈ 0.0317 µM) against Candida parapsilosis; 0.0156 µg/mL (≈ 0.0317 µM) in the experiment on Candida albicans [2]; 4 µg/mL (≈ 8.12 µM) against Aspergillus fumigatus.
For the molecule `C[C@@H](N1Cc2sc(-c3ccccc3)cc2C1=O)[C@](O)(Cn1cncn1)c1ccc(F)cc1F`, the MIC in the experiment on Cryptococcus neoformans came to 0.0625 µg/mL (≈ 0.134 µM); against Nakaseomyces glabratus it was 0.0625 µg/mL (≈ 0.134 µM); in the experiment with Candida albicans [1], 0.0312 µg/mL (≈ 0.067 µM); in the experiment on Candida parapsilosis, 0.0312 µg/mL (≈ 0.067 µM); against Candida albicans [2], 0.0156 µg/mL (≈ 0.0334 µM); in the experiment on Aspergillus fumigatus, 32 µg/mL (≈ 68.6 µM).
For the molecule `C[C@@H](N1Cc2cc(-c3cccnc3)sc2C1=O)[C@](O)(Cn1cncn1)c1ccc(F)cc1F`, the MIC was found to be 0.0312 µg/mL (≈ 0.0668 µM) in the experiment with Cryptococcus neoformans; 0.125 µg/mL (≈ 0.267 µM) with Nakaseomyces glabratus; 0.0156 µg/mL (≈ 0.0334 µM) against Candida albicans [1]; 0.0312 µg/mL (≈ 0.0668 µM) in the experiment on Candida parapsilosis; 0.0156 µg/mL (≈ 0.0334 µM) with Candida albicans [2]; 4 µg/mL (≈ 8.56 µM) with Aspergillus fumigatus.
Take `COc1ccc(-c2cc3c(s2)C(=O)N([C@H](C)[C@](O)(Cn2cncn2)c2ccc(F)cc2F)C3)cc1`: the MIC came out at 0.0625 µg/mL (≈ 0.126 µM) in the experiment with Cryptococcus neoformans; 0.0625 µg/mL (≈ 0.126 µM) in the experiment with Nakaseomyces glabratus; 0.0156 µg/mL (≈ 0.0314 µM) against Candida albicans [1]; 0.0625 µg/mL (≈ 0.126 µM) in the experiment on Candida parapsilosis; 0.0156 µg/mL (≈ 0.0314 µM) with Candida albicans [2]; 4 µg/mL (≈ 8.06 µM) against Aspergillus fumigatus.
With `C[C@@H](N1Cc2sc(-c3cncnc3)cc2C1=O)[C@](O)(Cn1cncn1)c1ccc(F)cc1F`, the MIC stood at 0.0078 µg/mL (≈ 0.0166 µM) with Cryptococcus neoformans; 0.0156 µg/mL (≈ 0.0333 µM) in the experiment with Nakaseomyces glabratus; 0.0156 µg/mL (≈ 0.0333 µM) with Candida albicans [1]; 0.0156 µg/mL (≈ 0.0333 µM) against Candida parapsilosis; 0.0156 µg/mL (≈ 0.0333 µM) against Candida albicans [2]; 32 µg/mL (≈ 68.3 µM) against Aspergillus fumigatus.
Consider `OC(Cn1cncn1)(Cn1cncn1)c1ccc(F)cc1F` [FLUCONAZOLE], for which the MIC with Cryptococcus neoformans was 4 µg/mL (≈ 13.1 µM); with Nakaseomyces glabratus, 1 µg/mL (≈ 3.27 µM); against Candida albicans [1], 0.25 µg/mL (≈ 0.816 µM); against Candida parapsilosis, 1 µg/mL (≈ 3.27 µM); in the experiment on Candida albicans [2], 0.25 µg/mL (≈ 0.816 µM); in the experiment on Aspergillus fumigatus, > 64 µg/mL.
Consider `C[C@@H](N1Cc2cc(-c3ccc(C#N)cc3)sc2C1=O)[C@](O)(Cn1cncn1)c1ccc(F)cc1F`, for which the MIC in the experiment on Cryptococcus neoformans turned out to be 0.0156 µg/mL (≈ 0.0317 µM); in the experiment with Nakaseomyces glabratus it was 0.125 µg/mL (≈ 0.254 µM); with Candida albicans [1] it was 0.0156 µg/mL (≈ 0.0317 µM); with Candida parapsilosis, 0.0156 µg/mL (≈ 0.0317 µM); in the experiment with Candida albicans [2] it was 0.0156 µg/mL (≈ 0.0317 µM); in the experiment with Aspergillus fumigatus, 4 µg/mL (≈ 8.14 µM).
As for `C[C@@H](n1cnc2cc(Cl)ccc2c1=O)[C@](O)(Cn1cncn1)c1ccc(F)cc1F` [ALBACONAZOLE], the MIC amounted to 0.0078 µg/mL (≈ 0.0181 µM) with Cryptococcus neoformans; 0.0156 µg/mL (≈ 0.0361 µM) with Nakaseomyces glabratus; 0.0156 µg/mL (≈ 0.0361 µM) against Candida albicans [1]; 0.0156 µg/mL (≈ 0.0361 µM) in the experiment on Candida parapsilosis; 0.0078 µg/mL (≈ 0.0181 µM) in the experiment on Candida albicans [2]; 0.25 µg/mL (≈ 0.579 µM) against Aspergillus fumigatus.
Turning to `C[C@@H](c1ncncc1F)[C@](O)(Cn1cncn1)c1ccc(F)cc1F` [VORICONAZOLE], the MIC stood at 0.0156 µg/mL (≈ 0.0447 µM) in the experiment on Cryptococcus neoformans; 0.0156 µg/mL (≈ 0.0447 µM) against Nakaseomyces glabratus; 0.0156 µg/mL (≈ 0.0447 µM) in the experiment with Candida albicans [1]; 0.0156 µg/mL (≈ 0.0447 µM) with Candida parapsilosis; 0.0156 µg/mL (≈ 0.0447 µM) in the experiment with Candida albicans [2]; 0.25 µg/mL (≈ 0.716 µM) in the experiment on Aspergillus fumigatus.
For the molecule `C[C@@H](N1Cc2cc(-c3cncc(F)c3)sc2C1=O)[C@](O)(Cn1cncn1)c1ccc(F)cc1F`, the MIC was 0.0312 µg/mL (≈ 0.0644 µM) in the experiment with Cryptococcus neoformans; 0.25 µg/mL (≈ 0.515 µM) in the experiment on Nakaseomyces glabratus; 0.0312 µg/mL (≈ 0.0644 µM) with Candida albicans [1]; 0.0312 µg/mL (≈ 0.0644 µM) against Candida parapsilosis; 0.0312 µg/mL (≈ 0.0644 µM) against Candida albicans [2]; 4 µg/mL (≈ 8.24 µM) against Aspergillus fumigatus.
Consider `C[C@@H](N1CCc2cc(-c3cncnc3)sc2C1)[C@](O)(Cn1cncn1)c1ccc(F)cc1F`, for which the MIC amounted to 0.125 µg/mL (≈ 0.267 µM) in the experiment with Cryptococcus neoformans; 1 µg/mL (≈ 2.13 µM) against Nakaseomyces glabratus; 0.125 µg/mL (≈ 0.267 µM) in the experiment with Candida albicans [1]; 0.125 µg/mL (≈ 0.267 µM) in the experiment on Candida parapsilosis; 0.25 µg/mL (≈ 0.534 µM) against Candida albicans [2]; 32 µg/mL (≈ 68.3 µM) in the experiment on Aspergillus fumigatus.
As to `C[C@@H](N1CCn2nc(-c3ccc(C#N)nc3)nc2C1)[C@](O)(Cn1cncn1)c1ccc(F)cc1F`, the MIC worked out at 0.0625 µg/mL (≈ 0.131 µM) with Cryptococcus neoformans; 0.0156 µg/mL (≈ 0.0327 µM) in the experiment on Nakaseomyces glabratus; 0.0156 µg/mL (≈ 0.0327 µM) in the experiment on Candida albicans [1]; 0.0156 µg/mL (≈ 0.0327 µM) against Candida parapsilosis; 0.0156 µg/mL (≈ 0.0327 µM) against Candida albicans [2]; 2 µg/mL (≈ 4.19 µM) in the experiment on Aspergillus fumigatus.
Turning to `C[C@@H](N1Cc2cc(-c3ccc(F)cc3)sc2C1=O)[C@](O)(Cn1cncn1)c1ccc(F)cc1F`, the MIC in the experiment with Cryptococcus neoformans stood at 0.0625 µg/mL (≈ 0.129 µM); in the experiment on Nakaseomyces glabratus, 0.125 µg/mL (≈ 0.258 µM); against Candida albicans [1], 0.0312 µg/mL (≈ 0.0645 µM); in the experiment on Candida parapsilosis it was 0.0612 µg/mL (≈ 0.126 µM); against Candida albicans [2], 0.0156 µg/mL (≈ 0.0322 µM); against Aspergillus fumigatus, 4 µg/mL (≈ 8.26 µM).

For the origin of these results see ChEMBL document CHEMBL3616399, “Design, synthesis, and structure-activity relationship studies of novel thienopyrrolidone derivatives with strong antifungal activity against Aspergillus fumigates” (Eur J Med Chem, 2015).
